From ChEMBL document CHEMBL4699414, “Hit-to-lead optimization of novel benzimidazole phenylacetamides as broad spectrum trypanosomacides” (RSC Med Chem, 2020)

What was measured:
Trypanosoma cruzi = test: Antitrypanosomal activity against Trypanosoma cruzi infected in rat H9c2 infected with trypomastigotes from parasite-infected monkey LLC-MK2 cells measured after 72 hrs by DRAQ5 DNA dye based microscopic imaging analysis; assay type: functional, organism-based; details: H9c2, 72 h
[1] = Cytotoxicity against human HepG2 cells assessed as reduction in cell viability measured after 48 hrs by CellTiter-Glo assay; assay type: cell-based
In short: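 HepG2 human hepatoma cells from GSK Biological Reagents and Assay Development (Stevenage, UK); viability read-out per earlier method.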

[2] = Cytotoxicity against human HEK293 cells assessed as reduction in cell viability measured after 48 hrs by resazurin assay; assay type: cell-based
In short: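 HEK293 cells from ATCC; Alamar Blue viability read-out run per earlier method.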

[3] = test system: Trypanosoma brucei brucei; test: Antitrypanosomal activity against Trypanosoma brucei brucei Lister 427 assessed as parasite growth inhibition measured after 48 hrs by alamar blue assay; details: Lister 427, 48 h
[4] = Lipophilicity, logP of the compound; assay type: physicochemical; details: octanol/water
[5] = Cytotoxicity against rat H9c2 cells assessed as reduction in cell viability; assay type: cell-based

Row | Compound | IC50 (Trypanosoma cruzi) [µM] | CC50 at 48 h [1] [µM] | CC50 at 48 h [2] [µM] | IC50 [3] [µM] | logP [4] | CC50 [5] [µM]
1 | CCCn1c(C(=O)NCc2ccc(Cl)cc2)nc2ccccc21 | 10 | > 50 | > 83 | > 83 | 4.1 | 16
2 | CCCc1c(NC(=O)Cc2ccc(Cl)cc2)ncc2ccccc12 | 0.5 | 7.94 | – | – | 5.4 | 3.2
3 | CCCn1c(NC(=O)Cc2cccc(Br)c2)nc2ccccc21 | 1 | > 50 | > 83 | 2.9 | 4.9 | > 50
4 | CCCn1c(NC(=O)Cc2ccc(Cl)cc2)nc2c(OC)cccc21 | 3.2 | > 50 | > 83 | > 83 | 4.6 | > 50
5 | CCCCCCCCC(=O)Nc1nc2ccccc2n1CCC | 2.5 | > 50 | > 83 | 7.3 | 5.7 | 20
6 | CCCn1c(NC(=O)Cc2ccc(OC)cc2)nc2ccccc21 | 3.2 | > 50 | > 83 | 5.2 | 4 | > 50
7 | CCCn1c(NC(=O)Cc2ccc(OC(F)(F)F)cc2)nc2ccccc21 | 1 | > 50 | > 83 | 3.2 | 5.6 | 10
8 | CCCn1c(NC(=O)Cc2cccc(F)c2)nc2ccccc21 | 2 | > 50 | > 83 | 3.2 | 4.3 | > 50
9 | CCCn1c(NC(=O)Cc2ccccc2F)nc2ccccc21 | 3.2 | > 50 | > 83 | 3.6 | 4.3 | > 50
10 | CCCCCn1c(NC(=O)Cc2ccc(Cl)cc2)nc2ccccc21 | 1 | > 50 | > 83 | 3.7 | 5.6 | > 50
11 | CCCn1c(NC(=O)Cc2ccc(Cl)cc2)nc2ccc(C)cc21 | – | – | > 83 | 15 | 5.2 | –
12 | CCCn1c(NC(=O)Cc2ccccc2C)nc2ccccc21 | 2.5 | > 50 | > 83 | 2.6 | 4.6 | > 50
13 | CCCn1c(NC(=O)CCCc2ccccc2)nc2ccccc21 | 1.6 | > 50 | > 83 | 2.4 | 5 | 16
14 | O=C(Cc1ccc(Cl)cc1)Nc1nc2ccccc2[nH]1 | 50 | > 50 | > 83 | – | 3.6 | > 50
15 | CCCn1c(NC(=O)Cc2ccc(Cl)cc2)nc2cccc(Br)c21 | – | – | > 83 | 2.8 | 5.5 | –
16 | CCCn1c(NC(=O)Cc2ccc(Cl)cc2)nc2ccc(F)cc21 | 1.3 | > 50 | 14 | 0.9 | 4.9 | 25
17 | CCCCn1c(NC(=O)Cc2ccc(Cl)cc2)nc2ccccc21 | 1.6 | > 50 | > 83 | 4.4 | 5.2 | 13
18 | CCCn1c(NC(=O)Nc2ccc(Cl)cc2)nc2ccccc21 | 2.5 | 40 | 5.2 | 5.4 | 4.8 | > 50
19 | CCCn1c(NC(=O)Cc2ccccc2OC)nc2ccccc21 | 6.3 | > 50 | > 83 | > 83 | 4 | 13
20 | CCCn1c(NC(=O)Cc2ccc(C(F)(F)F)cc2)nc2ccccc21 | 1 | > 50 | > 83 | 4.5 | 5 | > 50
21 | CCCCC(=O)Nc1nc2ccccc2n1CCC | 13 | > 50 | 2.6 | 11 | 3.9 | 25
22 | N=C(N)c1ccc(/N=N/Nc2ccc(C(=N)N)cc2)cc1 [DIMINAZENE DIACETURATE] | – | – | 38.5 | 0.087 | – | –
23 | COc1ccc(C[C@H](N)C(=O)N[C@H]2[C@@H](O)[C@H](n3cnc4c(N(C)C)ncnc43)O[C@@H]2CO)cc1 [PUROMYCIN] | – | – | 0.23 | 0.038 | – | –
24 | CCCn1c(NC(=O)Cc2ccc(Cl)cc2)nc2cc(Br)ccc21 | 0.79 | – | > 83 | 16 | 5.5 | > 50
